Experimental data as given in ChEMBL document CHEMBL4513216, “Probing the Open Global Health Chemical Diversity Library for Multistage-Active Starting Points for Next-Generation Antimalarials” (ACS Infect Dis, 2020).

Assay: Toxicity liver stage against HepG2, at 10uM
Type: cell-based
Design: test concentration 10 uM, cell line HepG2-A16-CD81EGFP
Details: human, HepG2-A16-CD81EGFP cells; read-out: INHIBITION
How it was run: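 Uninfected HepG2-A16-CD81EGFP cells, 3 × 10^3 per well, 1536-well, plated on prespotted compound at 10 μM final, parasite-free screening media added to match infected plates; puromycin 10 μM positive, DMSO 0.5% negative; run in parallel with 48 h PbLuc assay at 37 °C, 5% CO2; viability by CellTiter-Glo luminescence, normalized to controls.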

| SMILES | cytotoxicity at 10 µM |
| --- | --- |
| O=C1CC(c2ccsc2)c2sc(C(=O)O)c(-c3ccccc3)c2N1 (stereo not given) | 15.2% |
| CC(NC(=O)c1cccs1)C(=O)NCc1ccccn1 (stereo not given) | -12.3% |
| CCN(CC(C)C#N)C(=O)c1cccc(COc2ccc(C)nc2)c1 (stereo not given) | 5.8% |
| CN(C)c1ccccc1C(=O)N1CCOC2(CNCCOC2)C1 (stereo not given) | -1.08% |
| CCC[C@H]1CN(C(=O)c2cc(-c3cccs3)n(C)n2)C[C@@H]1N | -1.02% |
| C1CCCN(CC2CCCN(Cc3noc(C4CC4)n3)C2)CC1 (stereo not given) | -12.7% |
| COc1ccc(CN2CCC(c3cc(O)nc(C)n3)C2)c(F)c1 (stereo not given) | 0.442% |
| Cc1nn(C)c(C)c1C(=O)NCc1cccnc1OC1CCCC1 | -0.171% |
| COc1cc(CNc2cc(-c3nncn3C)ccn2)cc(OC)c1OC | -3.78% |
| COCCC1COC2(CCN(C(=O)c3ccccc3)CC2)C1 (stereo not given) | -87.5% |
| CN(CCc1ccccc1)c1cnn(CC2COCCO2)c(=O)c1 (stereo not given) | -10.3% |
| COc1ccc(N2CCN(C(=O)CCc3n[nH]c(C)n3)CC2=O)cc1 | -0.524% |
| Cc1ccc(F)c(NC(=O)CCC(=O)N(C)Cc2cc(C3CC3)[nH]n2)c1 | 7.28% |
| CCCC(O)CN1CC(C)(C)CN(C(=O)c2ccccc2)CC1=O (stereo not given) | -0.295% |
| Cc1cc(S(=O)(=O)Nc2cccc(OC(F)F)c2)sc1C(=O)O | -0.229% |
| COc1ccnc(N2CCN(C(=O)Cc3ccc(C#N)cc3)CC2)n1 | 4.09% |
| COCC(=O)N1CCC2(CC1)CC(c1cnn(C)c1)C(=O)N2 (stereo not given) | 7.25% |
| c1cncc(CNc2ncnc3c2CCN(Cc2ccsc2)CC3)c1 | 7.91% |
| O=C(c1ccccc1F)N1CC(c2nc(C3CC3)no2)C1 | -0.478% |
| CC(C)c1n[nH]c(C(=O)Nc2ccncc2)c1Br | 12.6% |
| C[C@]1(O)CCN(Cc2ncccc2F)C[C@@H]1Oc1cccc(F)c1 | -1.37% |
| Cc1ccc2nc3n(c2c1)[C@@H](CNC(=O)c1ccncc1)COC3 | -3.61% |

| SMILES | cytotoxicity at 10 µM |
| --- | --- |
| CCn1c(CN2CCN(CC(N)=O)CC2)nc2c(F)cccc21 | -9.88% |
| CC(C)[C@H]1COC(=O)N1CC(=O)N1CCCN(C(=O)c2ccoc2)CC1 | 3.38% |
| CCCN1CCC(CC(=O)N(C)C(C)c2cncs2)CC1 (stereo not given) | 2.62% |
| O=C(NCCn1cnnc1C1CC1)c1c(O)cc(F)cc1F | -1.88% |
| O=C(c1ccc2sccc2c1)N1CCC(C(=O)O)(n2cccn2)CC1 | -2.77% |
| Cc1ccc(C(=O)O)cc1NC(=O)C1CC=CC1 | -7.25% |
| COc1ccc(CNC(C)c2ccccc2Cl)c(OC)c1OC (stereo not given) | 8.01% |
| Cc1cc(CN2C[C@@H](N3CCN(C)CC3)[C@H]3OCCC[C@H]32)oc1C | -132% |
| CC(C)CCc1n[nH]c(C(=O)O)c1Cl | -5.47% |
| O=c1oc(-c2ccc(F)cc2)nn1CN1CCN(C2CCCC2)CC1 | -1.78% |
| COc1cccc(OCC2CCCN(C(=O)c3ncc(F)cc3F)C2)c1 (stereo not given) | 6.35% |
| Cn1nnnc1SCCC(=O)NCC(C)(C)c1ccccc1F | 5.68% |
| Cc1ccc(CNc2n[nH]c(C)n2)cc1 | -2.25% |
| Cc1ccc(-c2nc(CN3CCN(C(=O)C4CC4)CC3)cs2)o1 | -12.6% |
| CN(C)C(=O)c1ccccc1NC(=O)N(C)Cc1ccccc1O | -1.03% |
| CN(Cc1nc2ccccc2c(=O)[nH]1)C[C@@H]1CCCN2CCCC[C@H]12 | -6.01% |
| Cc1cnn(CCNCC(=O)NCCOc2ccccc2)c1 | -14% |
| O=C(c1ccc(N2CCCC2)nn1)N1CCCC(n2ccnc2)C1 (stereo not given) | -16.2% |
| NC(=O)NC(=O)CN1CCN(CC2CC2)c2ccccc21 | 11.7% |
| CN(C)c1cc(C(=O)N2CCN(c3cc(C#N)ccn3)CC2)ccn1 | -9.27% |
| CC(C)N1CCC2(CCCN(c3nccc(C(F)(F)F)n3)C2)CC1 | 10.9% |
| CCCC(C)NC1CCN(c2ccc(-n3ccnc3C)cc2)CC1 (stereo not given) | -3.67% |

| SMILES | cytotoxicity at 10 µM |
| --- | --- |
| Cc1ccoc1C(=O)N1CCO[C@H]2[C@H](OCC3CCOCC3)CC[C@@H]21 | -6.42% |
| Cc1cc(C(=O)N2C[C@H](CO)C[C@H](CN3CCOCC3)C2)cnc1C | 3.98% |
| COCCN1CCC(N(Cc2noc(C3CC3)n2)C(C)=O)C1 (stereo not given) | -12.4% |
| O=c1n(CC2CCCO2)nc(CC2CCNCC2)n1-c1ccccc1 (stereo not given) | -3.49% |
| CN(C)c1ccc(C(=O)N2Cc3cnc(C(C)(C)C)nc3C2)cc1 | -5.51% |
| CCOc1cccc2c1OCC(C(=O)NS(=O)(=O)c1cccs1)=C2 | -2.97% |
| COc1ccc(N(C)C(=O)c2cccc(S(C)(=O)=O)c2)cn1 | 7.36% |
| CC1(C)CN(CC(F)(F)F)CCN1CC(=O)N1CCCCC1 | 13.2% |
| O=C1COC2(CCN(Cc3ccccn3)CC2)CN1CC1CC1 | 13.9% |
| Cn1nnc2cc(C(=O)NS(=O)(=O)Cc3ccc(F)cc3)ccc21 | -3.7% |
| OCC1(O)CCCN(Cc2ccc(-c3cc[nH]n3)s2)CC1 (stereo not given) | -141% |
| COC(=O)c1sccc1NC(=O)C1CCCN1C(=O)c1ccco1 (stereo not given) | 20.3% |
| CN(C)c1ncc(-c2cccc(F)c2)c(C2CNCCO2)n1 (stereo not given) | -29.9% |
| COc1ccc(CN2CCOC3(CCCN(c4cnccn4)C3)C2)cc1 (stereo not given) | 10.5% |
| CCCc1nc(C(=O)NCCN2CCC(c3ccccc3C)C2)cs1 (stereo not given) | -37.9% |
| c1cncc(OCc2noc3c2CN(Cc2ccco2)CC3)c1 | 1.71% |
| CCOCCS(=O)(=O)Cc1ccn(-c2cccc(F)c2)n1 | 4.48% |
| COc1cccc(NC(=O)N(CCO)C2CCc3ccccc32)c1 (stereo not given) | -1.08% |
| C1CC(CN2CC[C@@H]3O[C@@H](c4nnc(C5CC5)o4)C[C@H]3C2)CCO1 | 5.35% |
| CC(C)NC(=O)C(C)S(=O)(=O)c1cc2c(cc1Cl)OCCO2 (stereo not given) | -3.25% |
| CC(C)OCCN1CCN(c2ccc(Cl)cn2)CC1 | -1.67% |
| CC1(C(=O)NCc2ccsc2)CCOCC1 | 5.73% |

| SMILES | cytotoxicity at 10 µM |
| --- | --- |
| CC(O)CN1CCC(CN(C)Cc2cc(F)cc3cccnc23)CC1 (stereo not given) | -1.26% |
| O=S(=O)(NC[C@]12COC[C@H]1CN(CCc1ccccc1)C2)C1CC1 | 12.7% |
| Cc1cc(-c2cc(N)c(=O)n(CC(=O)NCC3CCCCC3)n2)c(C)o1 | -21.1% |
| OCc1nnc2n1CCN(c1cnccn1)C2 | 5.59% |
| O=C(O)[C@@H]1CN(C(=O)NCC2CCCCC2)C[C@H]1c1ccccn1 | 7.15% |
| CC(NC(=O)NCc1cccnc1N(C)C)c1cccs1 (stereo not given) | 1.76% |
| O=C(NCC(=O)N1CCCc2ccccc21)c1c(O)cc(F)cc1F | 28.6% |
| COC1CCN(C(=O)NCC(N)=O)CC(=O)N(C)c2ccccc21 (stereo not given) | 4.79% |
| COc1ccccc1CC(=O)NS(C)(=O)=O | -7.31% |
| Cc1n[nH]c(C2CN(Cc3nnc(C4CC4)n3C)CCO2)n1 (stereo not given) | -16% |
| O=C(CCN1CCC(C(=O)c2cc(F)ccc2F)CC1)NC1CC1 | -7.74% |
| Cn1ccc2cc(CC3COCCN(C(=O)c4cccnc4)C3)ccc21 (stereo not given) | 7.24% |
| Cc1ccc(CNCc2nnc3n2CC(C(F)(F)F)CC3)cc1 (stereo not given) | 6.84% |
| Cc1cccnc1C(=O)N1CCC(Cc2cnc3[nH]ccc3c2)CC1 | 1.85% |
| CCC[C@H]1CN(CCS(C)(=O)=O)C[C@@H]1NC(=O)c1cccnn1 | 3.25% |
| CC1CCCCN1C1CN(c2nc(C3CCCC3)nc3c2cnn3C)C1 (stereo not given) | -0.699% |
| Cc1ccc(C(=O)N2CCN3C[C@H](Oc4cccc(F)c4)C[C@H]3C2)cn1 | 11.2% |
| CN1[C@H](CO)C[C@H](CNCc2ccc(Cl)c(F)c2)[C@@H]1c1ccccc1F | -8.39% |
| CC(C)c1nsc(NC2CC(=O)N(C(C)(C)C)C2)n1 (stereo not given) | 5.09% |
| O=C(NCc1ccnc(OCC(F)(F)F)c1)NCC1CCCO1 (stereo not given) | -4.05% |
| CN1CC2(CCN(C(=O)c3ccc4nonc4c3)CC2)CC1=O | 0.873% |
| O=C1COC2(CCN(Cc3cccs3)CC2)CN1c1cncnc1 | -124% |

| SMILES | cytotoxicity at 10 µM |
| --- | --- |
| CN(C)C(=O)NCc1cc(=O)n2c(n1)CN(Cc1ccoc1)CCC2 | -99.3% |
| Cc1noc(C)c1CN1CC[C@H]2OCC[C@@]2(C(=O)N2CCCO2)C1 | 1.59% |
| COc1ccccc1C(C)(C)NC(=O)c1cc(NC(C)=O)ccc1F | -137% |
| Cc1cccc(-c2noc(CN3CCc4c(ncn4C4CC4)C3)n2)c1 | 4.95% |
| CNC(=O)COc1ccc(-c2ccccc2)nc1 | 1.76% |
| c1cc2c(cc1CSCc1noc(C3CC3)n1)OCCO2 | 10.4% |
| Cc1ccc(N2CCCC(NC(=O)C(C)(C)C#N)C2=O)cc1 (stereo not given) | -2.42% |
| CCCC(=O)N1CCC(c2nn(C)c(=O)n2-c2ccccc2)CC1 | 5.91% |
| COc1c(C2CCCN2CC(=O)Nc2cccnc2)c(C)nn1C (stereo not given) | -2.39% |
| CCN(CCNC(=O)Nc1nnc(C)s1)C(=O)OC(C)(C)C | -9.41% |
| O=C(Cc1ccon1)N1CCc2cc(Br)sc2C1 | 1.69% |
| Cc1ccc(CCC(=O)N2CCCC(n3cncn3)C2)c(C)c1 (stereo not given) | 1.8% |
| CN1CCCC(c2cccc(-c3cccc(C(F)(F)F)c3)n2)C1 (stereo not given) | -6.47% |
| Cn1cc(C[C@H]2[C@@H](O)CCN2C(=O)C2CC=CC2)cn1 | 5.6% |
| Cc1nn(CC(O)CN2CCc3ccccc3C2)c(=O)c(C#N)c1C (stereo not given) | 8.27% |
| CCn1cc(CN2CCCN(C(=O)c3ccccc3C)CC2)cn1 | -5.65% |
| O=C(c1cc[nH]n1)N1CCCC1c1cnccn1 (stereo not given) | -25.4% |
| O=C(NCCN1CCOCC1)c1cc(-c2ccccc2Cl)[nH]n1 | -4.02% |
| Cc1ccc(N2CCN(C)c3ncccc3C2)nn1 | -3.77% |
| COc1ccncc1NCc1cscn1 | 6.44% |
| CCC1CN(CC(=O)NCCN2CCCCC2)c2ccccc2S1 (stereo not given) | -10% |
| CCN(Cc1nc(COC)no1)C(=O)CCNC(=O)c1ccccc1F | -4.17% |
